Activity calls are given as the source filed them. The rule behind the calls is not given here.
What was measured:
[1] = system: MCF7; assay: Cytotoxicity against human MCF7 cells after 72 hrs by MTT assay; type: functional, cell-based; settings: for IC50: MCF7, 72 h
How it was run: (§1)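 MTT viability assay after 72 h incubation; IC50 reported as mean ± error from viability curves.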

[2] = system: MG-63; assay: Cytotoxicity against human MG63 cells after 72 hrs by MTT assay; type: functional, cell-based; settings: for IC50: MG-63, 72 h; how it was run: as §1
[3] = system: HT-29; assay: Cytotoxicity against human HT-29 cells after 72 hrs by MTT assay; type: functional, cell-based; settings: for IC50: HT-29, 72 h; how it was run: as §1
[4] = system: MG-63; assay: Cell cycle arrest in human MG63 cells assessed as increase in accumulation at G2/M phase at 1 uM after 24 hrs by propidium iodide staining based flow cytometric analysis relative to control; type: functional
How it was run: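 MG-63 cells incubated 24 h with compound at 1 µM alongside vehicle control (DMSO, <0.001%); DNA content measured by fluorescence flow cytometry, giving percentages of cells in G0/G1, S and G2/M; significance versus control tested at p < 0.001.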

[5] = system: MG-63; assay: Cytotoxicity against human MG63 cells after 24 hrs by annexin-V-FITC/propidium iodide staining based flow cytometric method; type: functional, cell-based; settings: MG-63, 24 h
How it was run: (§2)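 Flow cytometric cytotoxicity measured after 24 h exposure; IC50 derived. Viability was also plotted against drug concentrations from 0.1 to 100 µM over 24 h in HT-29, MCF-7 and MG-63.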

[6] = system: MCF7; assay: Cytotoxicity against human MCF7 cells after 24 hrs by annexin-V-FITC/propidium iodide staining based flow cytometric method; type: functional, cell-based; settings: MCF7, 24 h; how it was run: as §2
[7] = system: HT-29; assay: Cytotoxicity against human HT-29 cells after 24 hrs by annexin-V-FITC/propidium iodide staining based flow cytometric method; type: functional, cell-based; settings: HT-29, 24 h; how it was run: as §2
[8] = system: MG-63; assay: Induction of apoptosis in human MG63 cells assessed as total apoptotic cells at 1 uM after 24 hrs by annexin-V-FITC/propidium iodide staining based flow cytometric analysis (reference value: 10.42%); type: functional
[9] = system: MG-63; assay: Induction of apoptosis in human MG63 cells assessed as viable cells at 1 uM after 24 hrs by annexin-V-FITC/propidium iodide staining based flow cytometric analysis (reference value: 89.58%); type: functional; settings: MG-63, 24 h, read-out: Activity
[10] = system: MG-63; assay: Cell cycle arrest in human MG63 cells assessed as reduction in accumulation at S-phase at 1 uM after 24 hrs by propidium iodide staining based flow cytometric analysis relative to control; type: functional; parameters: scale not given: the % may be the effect or the level left
How it was run: (§3)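 MG-63 osteosarcoma cells exposed to test agent at 1 µM for 24 h, with a DMSO vehicle control (<0.001%). DNA content was measured by fluorescence flow cytometry, and cells were assigned to G0/G1, S and G2/M phases as percentage of the population. Significance versus control was tested at p < 0.001.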

[11] = system: MG-63; assay: Cell cycle arrest in human MG63 cells assessed as reduction in accumulation at G0/G1-phase at 1 uM after 24 hrs by propidium iodide staining based flow cytometric analysis relative to control; type: functional; parameters: scale not given: the % may be the effect or the level left; how it was run: as §3
[12] = system: MG-63; assay: Induction of apoptosis in human MG63 cells assessed as increase in late apoptotic cells at 1 uM after 24 hrs by annexin-V-FITC/propidium iodide staining based flow cytometric analysis; type: functional, cell-based
How it was run: (§4)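 Apoptosis was assessed in MG-63 cells treated for 24 h at 1 µM, alongside a DMSO vehicle control (<0.001%). Cells were stained with annexin V and PI and analysed by flow cytometry. Populations were classed as early apoptotic (annexin+/PI-), late apoptotic/dead (annexin+/PI+) or living (annexin-/PI-). Total annexin+ percentage and the PI-/PI+ ratio were reported.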

[13] = system: MG-63; assay: Induction of apoptosis in human MG63 cells assessed as increase in early apoptotic cells at 1 uM after 24 hrs by annexin-V-FITC/propidium iodide staining based flow cytometric analysis; type: functional, cell-based; how it was run: as §4

**Q.** C=C1CCC2[C@](C)(CCC[C@]2(C)C(=O)OC)[C@H]1CCc1ccc2c(OC(C)=O)ccc(OC(C)=O)c2c1 (stereo partly drawn) was tested. Which IC50 [1] did it give?
**A.** 15 nM

**Q.** What about the IC50 [2] of the same compound?
**A.** 410 nM

**Q.** And the IC50 [3]?
**A.** 18 nM

**Q.** And the Activity [4]?
**A.** Active

**Q.** And the IC50 [5]?
**A.** 1.16 µM

**Q.** What about the IC50 [6] of the same compound?
**A.** 29.9 µM

**Q.** What about the IC50 [7] of the same compound?
**A.** 5.65 µM

**Q.** Which Activity [1] does the source give for C=C1CCC2[C@](C)(CCC[C@]2(C)C(=O)OCCCCCCBr)[C@H]1CCc1ccc2c(OC(C)=O)ccc(OC(C)=O)c2c1 (stereo partly drawn) here?
**A.** Active

**Q.** What about the Activity [2] of the same compound?
**A.** Active

**Q.** And the Activity [3]?
**A.** Active

**Q.** Which results are given for COc1cc([C@@H]2c3cc4c(cc3[C@H](O)[C@H]3COC(=O)[C@H]23)OCO4)cc(OC)c1OC [PODOFILOX]?
**A.** IC50 [1]: 28 nM; Activity [8]: 48.56%; IC50 [2]: 7 nM; IC50 [3]: 66 nM; Activity [4]: Active; IC50 [5]: 18.3 µM; IC50 [6]: > 100 µM; IC50 [7]: > 100 µM; viability at 1 µM [9]: 51.4%

**Q.** Which results are given for COC(=O)[C@@H]1C(C=O)=Cc2cc3c(cc2[C@H]1c1cc(OC)c(OC)c(OC)c1)OCO3 [PODOPHYLLIC ALDEHYDE]?
**A.** IC50 [1]: 480 nM; Activity [8]: 48.08%; IC50 [2]: 60 nM; IC50 [3]: 29 nM; Activity [10]: 100%; Activity [4]: Active; Activity [11]: 100%; IC50 [5]: 1.23 µM; IC50 [6]: > 100 µM; IC50 [7]: > 100 µM; viability at 1 µM [9]: 51.9%; Activity [12]: Active; Activity [13]: Active

**Q.** What does the source list for C=C1CCC2[C@](C)(CCC[C@]2(C)C(=O)OCc2ccc(COC(=O)[C@@H]3C(C=O)=Cc4cc5c(cc4[C@H]3c3cc(OC)c(OC)c(OC)c3)OCO5)cc2)[C@H]1CCc1ccc2c(OC(C)=O)ccc(OC(C)=O)c2c1 (stereo partly drawn)?
**A.** IC50 [1]: 1030 nM; Activity [8]: 89.96%; IC50 [2]: 150 nM; IC50 [3]: 1440 nM; Activity [10]: 100%; fold change (FC) [4]: 5; Activity [11]: 100%; IC50 [5]: 0.5 µM; IC50 [6]: > 100 µM; IC50 [7]: > 100 µM; viability at 1 µM [9]: 10%; Activity [12]: Active; Activity [13]: Active

**Q.** How did the Activity [1] turn out when C=C1CCC2[C@](C)(CCC[C@]2(C)C(=O)OCc2ccc(CBr)cc2)[C@H]1CCc1ccc2c(OC(C)=O)ccc(OC(C)=O)c2c1 (stereo partly drawn) was run?
**A.** Active

**Q.** And the Activity [2]?
**A.** Active

**Q.** And the Activity [3]?
**A.** Active

**Q.** C=C1CCC2[C@](C)(CCC[C@]2(C)C(=O)OCCCCCCOC(=O)[C@@H]2C(C=O)=Cc3cc4c(cc3[C@H]2c2cc(OC)c(OC)c(OC)c2)OCO4)[C@H]1CCc1ccc2c(OC(C)=O)ccc(OC(C)=O)c2c1 (stereo partly drawn) was tested. Which IC50 [1] did it give?
**A.** 1000 nM

**Q.** What about the Activity [8] of the same compound?
**A.** 11.24%

**Q.** What about the IC50 [2] of the same compound?
**A.** 2060 nM

**Q.** And the IC50 [3]?
**A.** 1910 nM

**Q.** What about the IC50 [5] of the same compound?
**A.** 44.6 µM

**Q.** What about the IC50 [6] of the same compound?
**A.** > 100 µM

**Q.** What about the IC50 [7] of the same compound?
**A.** 57.6 µM

**Q.** And the viability at 1 µM [9]?
**A.** 88.8%

**Q.** What does the source list for C=C1CCC2[C@](C)(CCC[C@]2(C)C(=O)OCCCOC(=O)[C@@H]2C(C=O)=Cc3cc4c(cc3[C@H]2c2cc(OC)c(OC)c(OC)c2)OCO4)[C@H]1CCc1ccc2c(OC(C)=O)ccc(OC(C)=O)c2c1 (stereo partly drawn)?
**A.** IC50 [1]: 2210 nM; Activity [8]: 25.03%; IC50 [2]: 2230 nM; IC50 [3]: 1510 nM; Activity [4]: Active; IC50 [5]: 58.2 µM; IC50 [6]: > 100 µM; IC50 [7]: > 100 µM; viability at 1 µM [9]: 75%

**Q.** C=C1CCC2[C@](C)(CCC[C@]2(C)C(=O)OCCCBr)[C@H]1CCc1ccc2c(OC(C)=O)ccc(OC(C)=O)c2c1 (stereo partly drawn) was tested. Which Activity [1] did it give?
**A.** Active

**Q.** And the Activity [2]?
**A.** Active

**Q.** And the Activity [3]?
**A.** Active

From ChEMBL document CHEMBL4251735, “New Hybrids Derived from Podophyllic Aldehyde and Diterpenylhydroquinones with Selectivity toward Osteosarcoma Cells” (ACS Med Chem Lett, 2018)
